The list is not random: actives were taken first. Their share in the collection is about 4.1%.
Cl transport mod: modulates chloride dependent transport by human KCC2 | B-score of Tl+ flux slope (higher = more flux/activation; lower = inhibition) at 10 µM | hit rate 2.2% among 190,000 | KCC2 cells, thallium flux FluoZin-2 fluorescence | Q9H2X9;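 active = thallium flux slope and its plate-corrected score both differing from the plate sample mean at a set confidence after two filtering rounds, in either direction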;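 note: slope of fluorescence scaled to starting intensity during 10 to 20 s after thallium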
Target sequence (Q9H2X9 whole entry, looked up): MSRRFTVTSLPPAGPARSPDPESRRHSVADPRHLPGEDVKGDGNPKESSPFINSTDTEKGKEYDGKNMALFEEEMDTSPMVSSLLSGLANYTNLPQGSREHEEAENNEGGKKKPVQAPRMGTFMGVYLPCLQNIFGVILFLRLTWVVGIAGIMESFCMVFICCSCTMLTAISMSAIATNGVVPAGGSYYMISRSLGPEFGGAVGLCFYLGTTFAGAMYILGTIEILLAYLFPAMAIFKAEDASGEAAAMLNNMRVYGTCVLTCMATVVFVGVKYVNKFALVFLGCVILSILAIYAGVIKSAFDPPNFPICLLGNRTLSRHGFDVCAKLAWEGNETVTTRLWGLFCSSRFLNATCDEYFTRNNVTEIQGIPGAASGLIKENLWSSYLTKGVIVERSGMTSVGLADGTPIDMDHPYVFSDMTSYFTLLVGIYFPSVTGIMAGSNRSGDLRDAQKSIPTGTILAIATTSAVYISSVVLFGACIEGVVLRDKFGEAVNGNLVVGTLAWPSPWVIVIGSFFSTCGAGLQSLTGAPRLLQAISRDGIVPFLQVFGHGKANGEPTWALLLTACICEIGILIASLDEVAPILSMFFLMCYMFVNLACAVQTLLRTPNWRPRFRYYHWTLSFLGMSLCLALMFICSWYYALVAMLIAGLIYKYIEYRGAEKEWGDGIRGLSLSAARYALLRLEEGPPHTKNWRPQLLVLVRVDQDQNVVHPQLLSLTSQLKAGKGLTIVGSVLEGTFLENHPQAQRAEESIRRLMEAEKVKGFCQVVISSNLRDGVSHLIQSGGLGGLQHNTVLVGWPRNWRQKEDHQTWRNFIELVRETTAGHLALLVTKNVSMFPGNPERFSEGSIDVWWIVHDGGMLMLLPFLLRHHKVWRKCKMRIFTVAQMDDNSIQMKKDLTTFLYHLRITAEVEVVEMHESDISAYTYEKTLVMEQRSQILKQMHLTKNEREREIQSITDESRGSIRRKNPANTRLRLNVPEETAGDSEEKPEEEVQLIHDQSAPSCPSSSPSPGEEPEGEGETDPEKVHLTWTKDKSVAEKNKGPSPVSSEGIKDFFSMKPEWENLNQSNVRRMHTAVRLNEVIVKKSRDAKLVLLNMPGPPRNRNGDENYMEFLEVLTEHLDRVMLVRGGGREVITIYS
KCNK3 block: human KCNK3 channel inhibition, primary screen; CHO-KCNK3 thallium flux, FluxOR fluorescence; stronger effect = lower value; hit rate 0.84% among 340,000; AID 602410; B-score at 10 µM;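 active = B-score under library mean minus 4 SD, starting fluorescence ratio at most library mean plus 5 SD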;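 note: more negative B-score means stronger inhibition of thallium flux through KCNK3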
KCNK9 block: inhibitors of human KCNK9 two-pore domain potassium channel; Q9NPC2; HEK293 KCNK9, FluxOR thallium flux fluorescence; stronger effect = lower value; B-score at 10 µM; hit rate 1.2% among 310,000;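 active = ratio B-score over 3 SD below the library mean, with starting fluorescence within 5 SD of its mean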;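 note: negative B-score means less thallium flux so channel inhibition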
hERG rescue: compounds protecting human hERG from proarrhythmic drug block; CHO-hERG, FluxOR thallium flux, dofetilide IC70 present; activation (rescue from dofetilide block), less the hit threshold, % at 10 µM; hit rate 0.51% among 310,000; AID 1511;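 active = activation above the mean of controls blocked by dofetilide plus 5 SD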;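 note: thallium influx through hERG after potassium depolarization seen as dye fluorescence rise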
KCNQ1 act: potentiators or activators of human KCNQ1 potassium channel. P51787. CHO-K1 KCNQ1, thallium flux FluxOR fluorescence; stronger effect = higher value. B-score at 10 µM. hit rate 0.35% among 310,000;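 active = fluorescence ratio B-score, a plate-corrected score, at least three library SD, with initial intensity B-score within 5 SD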
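assay system = CHO-K1 cells stably expressing KCNQ1 | medium = assay buffer, equal DMSO in all wells | timing = 37 °C overnight plating, 90-min dark dye load, 20-min compound pretreatment | measured by = kinetic FluxOR thallium fluorescence, 10-s 1-Hz baseline, 110-s post-stimulus read | measure = fluorescence change relative to baseline, converted to B score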
KCNQ1 block: blocks the human KCNQ1 potassium channel | P51787 | CHO-K1 KCNQ1, FluxOR thallium flux fluorescence; stronger effect = higher value | B-score at 10 µM | hit rate 1.3% among 310,000;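 active = compounds whose thallium flux B-score, printed positive for inhibition, exceeds three library SD while starting fluorescence stays within three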;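 note: channel opened by potassium depolarization with thallium stimulus after 20 min compound exposure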
KCNK9 block conf: confirmation of human KCNK9 potassium channel inhibitors. shares compounds with KCNK9 block. HEK293 KCNK9 cells, FluxOR thallium flux fluorescence. inhibition, % at 10 µM. hit rate 43% among 4,900;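 active = thallium signal inhibited by more than 5 SD of the compound-free buffer control wells, on both duplicate plates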
Kir21 sel: mouse Kir2.1 off-target activity of KCNK9 modulators. shares compounds with KCNK9 block. hit rate 4% among 4,900. inhibition, % at 10 µM. Kir2.1 cells, FluxOR thallium flux fluorescence. AID 492993;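 active = thallium signal drop more than 5 SD beyond the mean of the no-compound control wells, seen in both duplicate plates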;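 note: signal is fluorescence rise after thallium addition divided by baseline fluorescence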
KCNK9 uninduced: non-induced cell nonspecific activity of KCNK9 modulators; AID 492997; hit rate 40% among 4,900; inhibition, % at 10 µM; non-induced KCNK9-HEK293, FluxOR thallium flux; shares compounds with KCNK9 block;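 active = thallium signal drop beyond 5 SD of the untreated control mean, on both duplicate plates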
Each line names hits and unclear results; the compound was inactive in the other large screens (follow-up assays come after a bar, where shown).

Cc1cc(C(=O)Nc2cc(C)n(Cc3ccc(Cl)cc3)n2)no1	none
Cc1ccc(C(=O)NCCn2ccc3ccccc32)cc1[N+](=O)[O-]	none | KCNK9 block conf inactive | Kir21 sel inactive | KCNK9 uninduced inactive
COc1ccc(NC(=O)NC(c2ccccc2)c2ccccc2)c(OC)c1	none (no result: Cl transport mod)
O=C(Nc1ccccc1-c1nnn(CC(=O)N2CCc3ccccc3C2)n1)C1CCC1	none (no result: Cl transport mod)
CCc1ccc(NSc2ccccc2[N+](=O)[O-])cc1	KCNK9 block -8.8 (no result: Cl transport mod) | KCNK9 block conf 42% | Kir21 sel inactive | KCNK9 uninduced 28%
COc1ccc(NC(=O)N(CCc2ccccc2)Cc2cc3c(C)cc(C)cc3[nH]c2=O)cc1	none (no result: Cl transport mod) | KCNK9 block conf inactive | Kir21 sel inactive | KCNK9 uninduced inactive
CN(C)CCCNC1=CC(=O)OC12CCCCC2	none
Cc1ccc2nsnc2c1S(=O)(=O)N1CCN(Cc2ccc3c(c2)OCO3)CC1	none (no result: Cl transport mod) | KCNK9 block conf inactive | Kir21 sel inactive | KCNK9 uninduced inactive
Cn1c(=O)n(Cc2ccc(F)cc2)c(=O)c2c1nc1n2CCCN1C1CCCCC1	none
O=C(CN(Cc1ccccc1)S(=O)(=O)c1cccc(C(F)(F)F)c1)NC1CCCCC1	none
O=C(O)c1ccccc1NS(=O)(=O)c1cccc(-n2sc3ccccc3c2=O)c1	KCNQ1 act 13 (no result: Cl transport mod) | KCNK9 block conf inactive | Kir21 sel inactive | KCNK9 uninduced inactive
CCOC(=O)c1c(NC(=O)c2cccs2)sc(C(=O)N(C)C)c1C	none (no result: Cl transport mod)
CC(=O)Nc1nc(=O)c2ccccc2s1	none
CC(C)(C)n1nc2c(c1NC(=O)COc1ccc(Cl)cc1)CSC2	KCNK9 block -11 | KCNK9 block conf 45% | Kir21 sel inactive | KCNK9 uninduced 50%
Cc1cc(C)n(-c2nc(-n3nc(C)cc3C)c3c4c(sc3n2)COC(C)(C)C4)n1	none (no result: Cl transport mod, KCNK3 block)
CC1CCCC(NC(=O)COC(=O)/C=C/c2ccc3c(c2)OCO3)C1C (stereo not drawn)	none
COc1cc(-c2c(-c3ccc4c(c3)OCO4)noc2-c2ccsc2)ccc1F	KCNK9 block -11 (no result: Cl transport mod) | KCNK9 block conf 56% | Kir21 sel inactive | KCNK9 uninduced 36%
CCN(CC)S(=O)(=O)c1cccc(C(=O)OCC(=O)Nc2ccc3c(c2)c2ccccc2n3CC)c1	none
COc1ccccc1N1CCN(C2CCCN(C(=O)c3cccc(-c4ccco4)c3)C2)CC1 (stereo not drawn)	none (no result: Cl transport mod) | KCNK9 block conf inactive | Kir21 sel inactive | KCNK9 uninduced inactive
CC(Sc1nc(N2CCCCC2)c2c(c1C#N)CCCC2)C(=O)O (stereo not drawn)	none
COc1ccccc1NC(=S)NC(=O)Cc1ccccc1	none (no result: Cl transport mod)
COC(=O)c1cc(C#N)c(N2CCN(C)CC2)nc1C	none
Clc1ccccc1CN(Cc1ccco1)Cc1nnnn1C1CCCC1	KCNK9 block -9.9 | KCNK9 block conf 60% | Kir21 sel 47% | KCNK9 uninduced 41%
COc1ccc(N=C2SC(CC(=O)Nc3ccccc3OC)C(=O)N2Cc2ccco2)cc1 (stereo not drawn)	none | KCNK9 block conf inactive | Kir21 sel inactive | KCNK9 uninduced inactive
COc1cccc(C(=O)N2c3ccccc3Sc3ccccc32)c1	KCNK9 block -11 | KCNK9 block conf 58% | Kir21 sel inactive | KCNK9 uninduced 48%
Cc1cc2ccccn2c1C(=O)c1nc(NCc2ccccc2)ncc1Cl	none | KCNK9 block conf inactive | Kir21 sel inactive | KCNK9 uninduced 26%
CCOC(=O)C1(CCc2ccccc2)CCN(Cc2cccc3nccnc23)CC1	none | KCNK9 block conf inactive | Kir21 sel inactive | KCNK9 uninduced 23%
O=C(N/N=C/c1cc(Br)ccc1OC(=O)c1ccc(Br)cc1)c1ccncc1	KCNK9 block -12 (no result: Cl transport mod) | KCNK9 block conf 45% | Kir21 sel inactive | KCNK9 uninduced 34%
Cc1cc(C)cc(C(=O)N2CC(C)SC2=Nc2cccc(S(=O)(=O)N(C)C)c2)c1 (stereo not drawn)	KCNK9 block -12.5 | KCNK9 block conf 63.5% | Kir21 sel inactive | KCNK9 uninduced 34.5%
CCCCC(=O)Nc1ccc(C(N)=O)cc1	none
O=C(Nc1ccncc1)Nc1ccc(Br)cc1Cl	none (no result: Cl transport mod)
O=c1nc(SCc2ccc(Cl)cc2)nc(-c2ccccc2)[nH]1	none | KCNK9 block conf inactive | Kir21 sel inactive | KCNK9 uninduced inactive
CCC(=O)N(CCc1ccc(OC)c(OC)c1)Cc1cc2ccc(C)cc2n2nnnc12	none
Cn1c(=O)[nH]c2ncn(C)c2c1=O	none (no result: Cl transport mod)
O=c1oc(CCO)cc2ccc(-c3ccc4[nH]ccc4c3)cc12	none (no result: Cl transport mod, KCNK9 block, hERG rescue, KCNQ1 act, KCNQ1 block)
CCOC(=O)c1ccccc1NC1c2ccccc2C(=O)N1C1CCN(C(=O)OCC)CC1 (stereo not drawn)	none
CC(=O)N1CCOc2ccc(S(=O)(=O)N3CCC(C)CC3)cc21	none (no result: Cl transport mod)
COCCNc1nc2c(c(=O)n(Cc3cccc(Cl)c3)c(=O)n2C)n1C	none (no result: Cl transport mod)
O=C(Nc1cccc(NC(=O)c2cc([N+](=O)[O-])ccc2Cl)n1)c1cc([N+](=O)[O-])ccc1Cl	KCNK3 block -9.9, KCNK9 block -8.2 (no result: Cl transport mod) | KCNK9 block conf inactive | Kir21 sel inactive | KCNK9 uninduced 26%
CSCc1ccc(C(=O)N2CCCC(Nc3ccc4c(c3)OCCO4)C2)o1 (stereo not drawn)	none (no result: Cl transport mod) | KCNK9 block conf inactive | Kir21 sel inactive | KCNK9 uninduced inactive
COc1cc(CN2CCc3c([nH]c4ccccc34)C2)cc(OC)c1	KCNK9 block -8.1 (no result: Cl transport mod) | KCNK9 block conf 39% | Kir21 sel inactive | KCNK9 uninduced inactive
CCOc1ccc2oc(C(=O)N3CCCN(C)CC3)c(C)c2c1	none (no result: Cl transport mod, KCNK9 block, hERG rescue, KCNQ1 act, KCNQ1 block)
CN1OC[C@@H]2CN(Cc3cc(Cl)cc(Cl)c3)[C@H](c3cccc(Oc4ccccc4)c3)C[C@@H]21	none (no result: Cl transport mod, KCNK9 block, hERG rescue, KCNQ1 act, KCNQ1 block)
CCN(c1ccc(OC)cc1)S(=O)(=O)c1cc(-c2cc(C)no2)ccc1OC	none (no result: Cl transport mod)
CCC(C(=O)O/N=C(\N)c1ccc(C)cc1)c1ccccc1 (stereo not drawn)	none
O=C(c1ccc2ccccc2c1)C1CCCN(C(=O)c2cnccn2)C1 (stereo not drawn)	none | KCNK9 block conf inactive | Kir21 sel inactive | KCNK9 uninduced inactive
CCOc1ccc(S(=O)(=O)N2CCN(Cc3ccc4c(c3)OCO4)CC2)cc1Cl	none (no result: Cl transport mod) | KCNK9 block conf inactive | Kir21 sel inactive | KCNK9 uninduced inactive
COc1cc(C2SCC(=O)N2c2c(C)n(C)n(-c3ccccc3)c2=O)ccc1O (stereo not drawn)	none
O=S(=O)(c1cccc2nsnc12)N1CCN(Cc2ccccc2)CC1	none (no result: Cl transport mod) | KCNK9 block conf inactive | Kir21 sel inactive | KCNK9 uninduced inactive
COc1ccc(CCNC(=O)CSc2ccc3nnc(CCNC(=O)c4ccc(C)cc4)n3n2)cc1OC	none (no result: Cl transport mod)
Cc1cccc(-n2c(Cc3ccccc3)nnc2SCc2ccc([N+](=O)[O-])cc2)c1	KCNK9 block -14 | KCNK9 block conf inactive | Kir21 sel inactive | KCNK9 uninduced 41%
Cc1cccc(N2CCN(Cc3nc(-c4cccc(Cl)c4)oc3C)CC2)n1	none | KCNK9 block conf inactive | Kir21 sel inactive | KCNK9 uninduced inactive
CC(CCc1ccccc1)NC(=O)COC(=O)C1CCC(C(C)(C)C)CC1 (stereo not drawn)	none | KCNK9 block conf inactive | Kir21 sel inactive | KCNK9 uninduced inactive
